Drawing on ChEMBL document CHEMBL1122698, “Selective delivery of cytotoxic compounds to cells by the LDL pathway” (1984), this text covers Growth of cells for 15 compounds.

Holding throughout (type): functional
Experiment [1] is filed under the species Homo sapiens. Nature of the experiment: (§1) The compound was tested for the toxicity of normal +r-LDL, measured by its ability to inhibit the growth of normal human fibroblasts or chinese hamster ovary (CHO) cells, at concentration 10 ug/mL. The method in brief:
(§2)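 Compound reconstituted into LDL (r-LDL) and added to cells; concentration given as LDL protein, roughly equal to compound concentration. Cells plated 20 000/well, left 4 h, then r-LDL added. On day 3, wells washed with PBS to remove dead cells; adherent cells fixed in 15% formalin 15 min, crystal violet stained, scored visually on a 0–6 growth scale (untreated control = 6).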

Experiment [2] in a line: The compound was tested for the toxicity of mutant+r-LDL, measured by its ability to inhibit the growth of normal human fibroblasts or chinese hamster ovary (CHO) cells, at concentration 10 ug/mL. The method in brief:
as §2

The species entered for experiment [3] is Homo sapiens. Nature of the experiment: The compound was tested for the toxicity of normal +r-LDL, measured by its ability to inhibit the growth of normal human fibroblasts or chinese hamster ovary (CHO) cells, at concentration 0.5 ug/mL. The method in brief: as §2
Experiment [4] in a line: The compound was tested for the toxicity of mutant+r-LDL, measured by its ability to inhibit the growth of normal human fibroblasts or chinese hamster ovary (CHO) cells, at concentration 0.5 ug/mL. The method in brief:
as §2

The species named for experiment [5] is Homo sapiens. Nature of the experiment: The compound was tested for the toxicity of normal +r-LDL, measured by its ability to inhibit the growth of normal human fibroblasts or chinese hamster ovary (CHO) cells, at concentration 20 ug/mL. The method in brief:
(§3)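 Normal human fibroblasts were seeded at 20 000/well and held 4 h before addition of compound-reconstituted LDL (r-LDL) or methylated r-LDL. Comparison cells with few LDL receptors were receptor-negative homozygous FH fibroblasts or V-79 CHO cells. Doses are given as LDL protein concentration. On day 3 the cells were PBS-washed, fixed with 15% formalin for 15 min and stained with crystal violet. Growth was scored visually from 0 to 6, with untreated controls at 6.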

A short description of experiment [6]: The compound was tested for the toxicity of mutant+r-LDL, measured by its ability to inhibit the growth of normal human fibroblasts or chinese hamster ovary (CHO) cells, at concentration 20 ug/mL. Put shortly: as §3
For experiment [7], the species on record is Homo sapiens. The experiment is described as §1. The method in brief:
as §3
The source holds these as a separate data set.

Experiment [8] is filed under the species Homo sapiens. Nature of the experiment: The compound was tested for the toxicity of +Me-r-LDL,measured by its ability to inhibit the growth of normal human fibroblasts or chinese hamster ovary (CHO) cells, at concentration 80 ug/mL. The method in brief:
(§4)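 SV-40-transformed human fibroblasts (SV-589) were seeded at 20 000/well and left 4 h. They were then exposed to compound-reconstituted LDL or reconstituted methylated LDL (Me-r-LDL, not recognised by LDL receptors). Doses are given as LDL protein concentration. On day 3 the wells were PBS-washed to remove dead cells, and adherent cells were fixed with 15% formalin for 15 min and stained with crystal violet. Growth was scored visually, with untreated controls scored 4.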

The species named for experiment [9] is Homo sapiens. Nature of the experiment: The compound was tested for the toxicity of +r-LDL,measured by its ability to inhibit the growth of normal human fibroblasts or chinese hamster ovary (CHO) cells, at concentration 80 ug/mL. The method in brief:
as §4

Experiment [10] is filed under the species Homo sapiens. Nature of the experiment: The compound was tested for the toxicity of normal +r-LDL, measured by its ability to inhibit the growth of normal human fibroblasts or chinese hamster ovary (CHO) cells, at concentration 80 ug/mL. The method in brief:
as §3

For experiment [11], the species on record is Homo sapiens. Nature of the experiment: The compound was tested for the toxicity of normal+r-LDL, measured by its ability to inhibit the growth of normal human fibroblasts or chinese hamster ovary (CHO) cells, at concentration 10 ug/mL. The method in brief: as §3
For experiment [12], the species on record is Homo sapiens. Nature of the experiment: The compound was tested for the toxicity of normal+r-LDL, measured by its ability to inhibit the growth of normal human fibroblasts or chinese hamster ovary (CHO) cells, at concentration 2 ug/mL. The method in brief: as §3
A short description of experiment [13]: The compound was tested for the toxicity of mutant+r-LDL, measured by its ability to inhibit the growth of normal human fibroblasts or chinese hamster ovary (CHO) cells, at concentration 2 ug/mL. Put shortly:
as §3

Turning to `CCCCCCCC/C=C\CCCCCCCCC(=O)O[C@H]1CC[C@@]2(C)C(=CC[C@H]3[C@@H]4CC[C@H](C(C)COC(=O)NCCCCCCCCCCCC)C4CC[C@@H]32)C1` (stereo partly drawn), the Growth of cells (in the experiment filed under Homo sapiens [1]; in [2]) was 6 in each case.

As for `CCCCCCCC/C=C\CCCCCCCCC(=O)O[C@H]1CC[C@@]2(C)C(=CC[C@H]3[C@@H]4CC[C@H](C(C)C(=O)N5CCOC(CCCCCCCCCCCC)C5)C4CC[C@@H]32)C1` (stereo partly drawn), the Growth of cells (in the experiment filed under Homo sapiens [3]; in experiment [4]) was 6 throughout.

`CCCCCCCC/C=C\CCCCCCCCNC(=O)C(C)[C@H]1CC[C@@H]2C1CC[C@H]1[C@H]2CC=C2C[C@@H](OC(=O)CCCCCCCC/C=C\CCCCCCCC)CC[C@@]21C` (stereo partly drawn): the Growth of cells (in the experiment listed under Homo sapiens [5]; in [6]) was 6 throughout.

Turning to `CCCCCCCC/C=C\CCCCCCCCC(=O)O[C@H]1CC[C@@]2(C)C(=CC[C@H]3[C@@H]4CC[C@H](C(C)COC(=O)N(CCCl)CCCl)C4CC[C@@H]32)C1` (stereo partly drawn), the Growth of cells is on record as 0 in the experiment listed under Homo sapiens [7] and 6 in [2].

In the case of `CCCCCCCC/C=C\CCCCCCCCOC(=O)N(CCCCCCCCCCCC)CC(F)(F)F`, the Growth of cells (in the experiment listed under Homo sapiens [7]; in experiment [2]) was 6 throughout.

Take `CCCCCCCC/C=C\CCCCCCCCC(=O)O[C@H]1CC[C@@]2(C)C(=CC[C@H]3[C@@H]4CC[C@H](C(C)COC(=O)CCCc5ccc(N(CCCl)CCCl)cc5)C4CC[C@@H]32)C1` (stereo partly drawn): the Growth of cells in the experiment listed under Homo sapiens [8] worked out at 4; in the experiment filed under Homo sapiens [9] it was 4; in the experiment listed under Homo sapiens [10] it was 6.

Turning to `CCCCCCCC/C=C\CCCCCCCCN1CC(C)OC(C)C1` (stereo not drawn), the Growth of cells (in the experiment filed under Homo sapiens [3]; in [4]) was 0 each time.

For `CCCCCCCC/C=C\CCCCCCCCC(=O)O[C@H]1CC[C@@]2(C)C(=CC[C@H]3[C@@H]4CC[C@H](C(C)CCCOC(=O)CCCc5ccc(N(CCCl)CCCl)cc5)C4CC[C@@H]32)C1` (stereo partly drawn), the Growth of cells in the experiment listed under Homo sapiens [8] and in the experiment listed under Homo sapiens [9] was 4 throughout.

`CCCCCCCC/C=C\CCCCCCCCC(=O)O[C@H]1CC[C@@]2(C)C(=CC[C@H]3[C@@H]4CC[C@H](C(C)COC(=O)N5CCOC(CCCCCCCCCCCC)C5)C4CC[C@@H]32)C1` (stereo partly drawn): the Growth of cells (in the experiment listed under Homo sapiens [1]; in [2]) was 6 throughout.

On to `CCCCCCCC/C=C\CCCCCCCCN1CCOCC1`, for which the values for the Growth of cells (in the experiment listed under Homo sapiens [3]; in [4]) were 0 and 1, respectively.

In the case of `CCCCCCCC/C=C\CCCCCCCCOC(=O)N(CCCCCCCCCCCC)CC(F)F`, the Growth of cells (in the experiment filed under Homo sapiens [1]; in experiment [2]) was 6 each time.

On to `CCCCCCCC/C=C\CCCCCCCCOC(=O)N1CCOC(CCCCCCCCCCCC)C1` (stereo not drawn), for which the Growth of cells (in the experiment filed under Homo sapiens [1]; in experiment [2]) was 6 throughout.

For `CC1=C(/C=C/C(C)=C/C=C/C(C)=C\CN2CCOCC2)C(C)(C)CCC1`, the Growth of cells (in the experiment listed under Homo sapiens [3]; in experiment [4]) was 0 each time.

In the case of `CCCCCCCC/C=C\CCCCCCCCOC(=O)N(CCCl)CCCl`, the Growth of cells in the experiment filed under Homo sapiens [11] is 0; in the experiment listed under Homo sapiens [12] it was 2; in [2] it was 0; in experiment [13], 5.

Consider `CC(C)CCCC(C)C1CCC2C3CC=C4CC(OC(=O)Cc5ccc(N(CCCl)CCCl)cc5)CCC4(C)C3CCC12C` (stereo not drawn), for which the Growth of cells (in the experiment filed under Homo sapiens [5]; in experiment [6]) was 6 throughout.
